Source: ChEMBL document CHEMBL4373711, “Development of 3,5-Dinitrophenyl-Containing 1,2,4-Triazoles and Their Trifluoromethyl Analogues as Highly Efficient Antitubercular Agents Inhibiting Decaprenylphosphoryl-β-d-ribofuranose 2'-Oxidase” (J Med Chem, 2019)

How the values were obtained:
[1] = Selectivity index, ratio of IC50 for human HepG2 cells to MIC>99 for antimycobacterial activity against Mycobacterium kansasii 6509/96 after 21 days; assay type: toxicity; details: read-out: Selectivity Index
[2] = Selectivity index, ratio of IC50 for human HepG2 cells to MIC>99 for antimycobacterial activity against Mycobacterium kansasii CNCTC My 235/80 after 21 days; assay type: toxicity; details: read-out: Selectivity Index
[3] = Selectivity index, ratio of IC50 for human A431 cells to MIC>99 for antimycobacterial activity against XDR Mycobacterium tuberculosis Praha 131 after 14 days; assay type: toxicity; details: read-out: Selectivity Index
[4] = Selectivity index, ratio of IC50 for human A431 cells to MIC>99 for antimycobacterial activity against XDR Mycobacterium tuberculosis Praha 131 after 21 days; assay type: toxicity; details: read-out: Selectivity Index
[5] = Selectivity index, ratio of IC50 for human HepG2 cells to MIC>99 for antimycobacterial activity against Mycobacterium kansasii 6509/96 after 7 days; assay type: toxicity; details: read-out: Selectivity Index
[6] = Selectivity index, ratio of IC50 for human HepG2 cells to MIC>99 for antimycobacterial activity against Mycobacterium kansasii CNCTC My 235/80 after 14 days; assay type: toxicity; details: read-out: Selectivity Index
[7] = Selectivity index, ratio of IC50 for human A431 cells to MIC>99 for antimycobacterial activity against Mycobacterium avium CNCTC My 330/88 after 14 days; assay type: toxicity; details: read-out: Selectivity Index
[8] = Selectivity index, ratio of IC50 for human HepG2 cells to MIC>99 for antimycobacterial activity against XDR Mycobacterium tuberculosis Praha 131 after 21 days; assay type: toxicity; details: read-out: Selectivity Index
Method in brief: (§1)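 SI from HepG2 IC50 and M. tuberculosis MIC. HepG2 cells: DMEM + 10% FBS + 1 mM pyruvate, 10,000/well, 48 h treatment, 0.1% DMSO and 10% SDS controls, MTS absorbance at 490 nm.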

[9] = Selectivity index, ratio of IC50 for human A431 cells to MIC>99 for antimycobacterial activity against Mycobacterium kansasii 6509/96 after 21 days; assay type: toxicity; details: read-out: Selectivity Index
[10] = Selectivity index, ratio of IC50 for human HepG2 cells to MIC>99 for antimycobacterial activity against Mycobacterium tuberculosis H37Rv CNCTC My 331/88 after 21 days; assay type: toxicity; details: read-out: Selectivity Index; method in brief: as §1
[11] = Selectivity index, ratio of IC50 for human A431 cells to MIC>99 for antimycobacterial activity against Mycobacterium kansasii CNCTC My 235/80 after 14 days; assay type: toxicity; details: read-out: Selectivity Index
[12] = Selectivity index, ratio of IC50 for human A431 cells to MIC>99 for antimycobacterial activity against Mycobacterium tuberculosis H37Rv CNCTC My 331/88 after 21 days; assay type: toxicity; details: read-out: Selectivity Index
[13] = Selectivity index, ratio of IC50 for human A431 cells to MIC>99 for antimycobacterial activity against Mycobacterium tuberculosis H37Rv CNCTC My 331/88 after 14 days; assay type: toxicity; details: read-out: Selectivity Index
[14] = Selectivity index, ratio of IC50 for human A431 cells to MIC>99 for antimycobacterial activity against Mycobacterium kansasii 6509/96 after 7 days; assay type: toxicity; details: read-out: Selectivity Index
[15] = Selectivity index, ratio of IC50 for human HepG2 cells to MIC>99 for antimycobacterial activity against Mycobacterium kansasii CNCTC My 235/80 after 7 days; assay type: toxicity; details: read-out: Selectivity Index
[16] = Selectivity index, ratio of IC50 for human A431 cells to MIC>99 for antimycobacterial activity against Mycobacterium kansasii CNCTC My 235/80 after 7 days; assay type: toxicity; details: read-out: Selectivity Index
[17] = Selectivity index, ratio of IC50 for human HepG2 cells to MIC>99 for antimycobacterial activity against Mycobacterium tuberculosis H37Rv CNCTC My 331/88 after 14 days; assay type: toxicity; details: read-out: Selectivity Index; method in brief: as §1
[18] = Selectivity index, ratio of IC50 for human A431 cells to MIC>99 for antimycobacterial activity against Mycobacterium kansasii 6509/96 after 14 days; assay type: toxicity; details: read-out: Selectivity Index
[19] = Selectivity index, ratio of IC50 for human A431 cells to MIC>99 for antimycobacterial activity against Mycobacterium avium CNCTC My 330/88 after 21 days; assay type: toxicity; details: read-out: Selectivity Index
[20] = Selectivity index, ratio of IC50 for human A431 cells to MIC>99 for antimycobacterial activity against Mycobacterium kansasii CNCTC My 235/80 after 21 days; assay type: toxicity; details: read-out: Selectivity Index
[21] = Selectivity index, ratio of IC50 for human HepG2 cells to MIC>99 for antimycobacterial activity against Mycobacterium avium CNCTC My 330/88 after 21 days; assay type: toxicity; details: read-out: Selectivity Index
[22] = Genotoxicity in Salmonella typhimurium TA98 at 30 uM in presence of rat liver S9 fraction by Ames test; assay type: toxicity, subcellular; details: salmonella enterica subsp. enterica serovar typhimurium, s9, 30 µM
Method in brief: (§2)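 Microplate fluctuation Ames reverse-mutation test following kit instructions; TA98 detects frameshift and TA100 base-exchange mutations. Compound at 30 µM final with Aroclor-1254-induced rat liver S9 plus cofactors.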

[23] = Genotoxicity in Salmonella typhimurium TA100 at 30 uM in presence of rat liver S9 fraction by Ames test; assay type: toxicity, subcellular; details: salmonella enterica subsp. enterica serovar typhimurium, s9, 30 µM; method in brief: as §2

O=[N+]([O-])c1cc(-c2nnc(SCc3ccccc3)n2Cc2ccccc2)cc(C(F)(F)F)c1
selectivity ratio at 504 h [1]: > 100 | selectivity ratio at 504 h [2]: > 100 | selectivity ratio at 336 h [3]: > 100 | selectivity ratio at 504 h [4]: > 100 | selectivity ratio at 168 h [5]: > 100 | selectivity ratio at 336 h [6]: > 100 | selectivity ratio at 336 h [7]: > 100 | selectivity ratio at 504 h [8]: > 100 | selectivity ratio at 504 h [9]: > 100 | selectivity ratio at 504 h [10]: > 100 | selectivity ratio at 336 h [11]: > 100 | selectivity ratio at 504 h [12]: > 100 | selectivity ratio at 336 h [13]: > 100 | selectivity ratio at 168 h [14]: > 100 | selectivity ratio at 168 h [15]: > 100 | selectivity ratio at 168 h [16]: > 100 | selectivity ratio at 336 h [17]: > 100 | selectivity ratio at 336 h [18]: > 100 | selectivity ratio at 504 h [19]: > 100 | selectivity ratio at 504 h [20]: > 100 | selectivity ratio at 504 h [21]: > 100

O=[N+]([O-])c1cc(-c2nnc(SCc3ccccc3)n2Cc2ccccc2)cc([N+](=O)[O-])c1
Activity [22]: Non-Toxic | Activity [23]: Non-Toxic
